Reference: ChEMBL document CHEMBL4425193 (Bioorg Med Chem, 2016)
Active and inactive are the calls of the source. The rule behind the calls is not given here. Positions of bridges follow the written chain, without caps; N, C: chain ends. Non-standard residues stand in square brackets, D forms with d. Residues, ends and D or L forms follow the SMILES beside them. Chains are numbered I, II in the order given. ξ: configuration not given here. Gly(N-piperonyl) = O=C(O)CNCc1ccc2c(c1)OCO2; N(4-MeOBn)Gly = COc1ccc(CNCC(=O)O)cc1; Nrpe = C[C@@H](NCC(=O)O)c1ccccc1; Nlys = NCCCCNCC(=O)O; ξK = NCCCCC(N)C(=O)O

Columns and labels:
[1] = Displacement of FITC-labeled PPS1D1 from lipid phosphatidylserine assessed as remaining fluorescence at 1 uM incubated for 1 hr by ELISA-like competitive binding assay
Method in brief: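 Lipid PS in hexane (10 μg/ml) was coated into wells and dried at room temperature. Wells were blocked with 1% BSA/PBS for 1 h, then saturated with 200 nM FITC-PPS1D1 in blocking buffer for 1 h at room temperature and washed. Competitor at 1 μM was added for 1 h. After PBS washes, remaining fluorescence was read at 520 nm.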

HCC4017 [2] = assay: Cytotoxicity against human HCC4017 cells at 0.1 to 100 uM after 1 day by MTS assay; format: functional, cell-based
Method in brief: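 HCC4017 lung cancer cells were seeded in clear-bottom 96-well plates. On day 2 they were exposed to compound in RPMI with 10% FBS containing 3% BSA, at eight graded concentrations from 0.1 μM to 100 μM, each in triplicate. On day 3 MTS reagent was added and absorbance was read at 490 nm.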

HCC4017 [3] = assay: Cytotoxicity against human HCC4017 cells at 30 uM after 1 day by MTS assay
HCC4017 [4] = assay: Cytotoxicity against human HCC4017 cells at 30 uM after 1 day by MTS assay; format: functional, cell-based
Method in brief: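 HCC4017 cells were plated in 96-well format. On the second day compound was added in RPMI/10% FBS with 3% BSA, and each concentration was run in triplicate. MTS reagent was added on day 3 and absorbance was read at 490 nm. The absorbance values at the 30 μM treatment were taken for this readout.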

HCC4017 [5] = assay: Cytotoxicity against human HCC4017 cells after 1 day by MTS assay; format: functional, cell-based; conditions: HCC4017, 24 h
NCI-H460 = assay: Cytotoxicity against human H460 cells after 1 day by MTS assay; format: functional, cell-based; conditions: NCI-H460, 24 h

Row | Structure (SMILES) | inhibition [1] | Activity (HCC4017 [2]) | Activity (HCC4017 [3]) | Activity (HCC4017 [4]) | IC50 (HCC4017 [5]) [µM] | IC50 (NCI-H460) [µM]
1 | CSCC[C@H](NC(=O)[C@@H](CCCCN)NC(=O)[C@H](CCCCN)NC(=O)CNCCCCN)C(=O)NCCCCC(NC(=O)[C@H](CCSC)NC(=O)[C@@H](CCCCN)NC(=O)[C@H](CCCCN)NC(=O)CNCCCCN)C(N)=O (stereo partly drawn) | inactive | inactive | – | – | – | –
2 | COc1ccc(CNCC(=O)N(CCCCN)CC(=O)N[C@@H](CCCCN)C(=O)N[C@H](CCCCN)C(=O)N[C@@H](CCSC)C(=O)NCCCCC(NC(=O)[C@H](CCSC)NC(=O)[C@@H](CCCCN)NC(=O)[C@H](CCCCN)NC(=O)CN(CCCCN)C(=O)CNCc2ccc(OC)cc2)C(N)=O)cc1 (stereo partly drawn) | inactive | inactive | – | – | – | –
3 | COc1ccc(CN(CC(=O)N(CCCCN)CC(=O)N[C@@H](CCCCN)C(=O)N[C@H](CCCCN)C(=O)N[C@@H](C)C(=O)NCCCCC(NC(=O)[C@H](C)NC(=O)[C@@H](CCCCN)NC(=O)[C@H](CCCCN)NC(=O)CN(CCCCN)C(=O)CN(Cc2ccc(OC)cc2)C(=O)CN(C(=O)CN(Cc2ccc3c(c2)OCO3)C(=O)CN[C@H](C)c2ccccc2)[C@H](C)c2ccccc2)C(N)=O)C(=O)CN(C(=O)CN(Cc2ccc3c(c2)OCO3)C(=O)CN[C@H](C)c2ccccc2)[C@H](C)c2ccccc2)cc1 (stereo partly drawn) | – | – | Active | Active | – | –
4 | C=CCNCC(=O)N(CCOC)CC(=O)N(CC=C)CC(=O)N(CCOC)CC(=O)N(CC=C)CC(=O)NCC(=O)N[C@H](CCCCN)C(=O)N[C@@H](CCSC)C(=O)NCCCCC(NC(=O)[C@H](CCSC)NC(=O)[C@@H](CCCCN)NC(=O)CNC(=O)CN(CC=C)C(=O)CN(CCOC)C(=O)CN(CC=C)C(=O)CN(CCOC)C(=O)CNCC=C)C(N)=O (stereo partly drawn) | inactive | inactive | inactive | inactive | – | –
5 | COCCN(CC(=O)N[C@@H](CCCCN)C(=O)N[C@H](CCCCN)C(=O)N[C@@H](CCSC)C(=O)NCCCCC(NC(=O)[C@H](CCSC)NC(=O)[C@@H](CCCCN)NC(=O)[C@H](CCCCN)NC(=O)CN(CCOC)C(=O)CN(Cc1ccc(OC)cc1)C(=O)CN(C(=O)CN(Cc1ccc2c(c1)OCO2)C(=O)CN[C@H](C)c1ccccc1)[C@H](C)c1ccccc1)C(N)=O)C(=O)CN(Cc1ccc(OC)cc1)C(=O)CN(C(=O)CN(Cc1ccc2c(c1)OCO2)C(=O)CN[C@H](C)c1ccccc1)[C@H](C)c1ccccc1 (stereo partly drawn) | – | Active | – | – | – | –
6 | C=CCN(CC(=O)N[C@@H](CCCCN)C(=O)N[C@H](CCCCN)C(=O)N[C@@H](CCSC)C(=O)NCCCCC(NC(=O)[C@H](CCSC)NC(=O)[C@@H](CCCCN)NC(=O)[C@H](CCCCN)NC(=O)CN(CC=C)C(=O)CN(Cc1ccc(OC)cc1)C(=O)CN(C(=O)CN(Cc1ccc2c(c1)OCO2)C(=O)CN[C@H](C)c1ccccc1)[C@H](C)c1ccccc1)C(N)=O)C(=O)CN(Cc1ccc(OC)cc1)C(=O)CN(C(=O)CN(Cc1ccc2c(c1)OCO2)C(=O)CN[C@H](C)c1ccccc1)[C@H](C)c1ccccc1 (stereo partly drawn) | – | Active | – | – | – | –
7 | CSCC[C@H](NC(=O)[C@@H](CCCCN)NC(=O)[C@@H](N)CCCCN)C(=O)NCCCCC(NC(=O)[C@H](CCSC)NC(=O)[C@@H](CCCCN)NC(=O)[C@@H](N)CCCCN)C(N)=O (stereo partly drawn) | inactive | inactive | – | – | – | –

Now from value to compound, other results behind:

Row | inhibition [1] | Structure (SMILES) | Activity (HCC4017 [2]) | Activity (HCC4017 [3]) | Activity (HCC4017 [4]) | IC50 (HCC4017 [5]) [µM] | IC50 (NCI-H460) [µM]
8 | inactive | COc1ccc(CN(CC(=O)N(CCCCN)CC(=O)N[C@@H](CCCCN)C(=O)N[C@H](CCCCN)C(=O)N[C@@H](CCSC)C(=O)NCCCCC(NC(=O)[C@H](CCSC)NC(=O)[C@@H](CCCCN)NC(=O)[C@H](CCCCN)NC(=O)CN(CCCCN)C(=O)CN(Cc2ccc(OC)cc2)C(=O)CN[C@H](C)c2ccccc2)C(N)=O)C(=O)CN[C@H](C)c2ccccc2)cc1 (stereo partly drawn) | inactive | – | – | – | –
9 | inactive | COc1ccc(CN(CC(=O)N(CCCCN)CC(=O)N[C@@H](CCCCN)C(=O)N[C@H](CCCCN)C(=O)N[C@@H](CCSC)C(=O)NCCCCC(NC(=O)[C@H](CCSC)NC(=O)[C@@H](CCCCN)NC(=O)[C@H](CCCCN)NC(=O)CN(CCCCN)C(=O)CN(Cc2ccc(OC)cc2)C(=O)CN(C(=O)CNCc2ccc3c(c2)OCO3)[C@H](C)c2ccccc2)C(N)=O)C(=O)CN(C(=O)CNCc2ccc3c(c2)OCO3)[C@H](C)c2ccccc2)cc1 (stereo partly drawn) | inactive | – | – | – | –
10 | inactive | COc1ccc(CN(CC(=O)N(CCCCN)CC(=O)N[C@@H](CCCCN)C(=O)N[C@H](CCCCN)C(=O)N[C@@H](CCSC)C(=O)NCCCCC(NC(=O)[C@H](CCSC)NC(=O)[C@@H](CCCCN)NC(=O)[C@H](CCCCN)NC(=O)CN(CCCCN)C(=O)CN(Cc2ccc(OC)cc2)C(=O)CN(C)C(=O)CN(Cc2ccc3c(c2)OCO3)C(=O)CN[C@H](C)c2ccccc2)C(N)=O)C(=O)CN(C)C(=O)CN(Cc2ccc3c(c2)OCO3)C(=O)CN[C@H](C)c2ccccc2)cc1 (stereo partly drawn) | – | inactive | inactive | – | –
11 | inactive | CSCC[C@H](NC(=O)[C@@H](CCCCN)NC(=O)[C@H](CCCCN)NC(=O)CN(CCCCN)C(=O)CN(C)C(=O)CN(C(=O)CN(Cc1ccc2c(c1)OCO2)C(=O)CN[C@H](C)c1ccccc1)[C@H](C)c1ccccc1)C(=O)NCCCCC(NC(=O)[C@H](CCSC)NC(=O)[C@@H](CCCCN)NC(=O)[C@H](CCCCN)NC(=O)CN(CCCCN)C(=O)CN(C)C(=O)CN(C(=O)CN(Cc1ccc2c(c1)OCO2)C(=O)CN[C@H](C)c1ccccc1)[C@H](C)c1ccccc1)C(N)=O (stereo partly drawn) | – | inactive | inactive | – | –
12 | Active | COc1ccc(CN(CC(=O)N(CCCCN)CC(=O)N[C@@H](CCCCN)C(=O)N[C@H](CCCCN)C(=O)N[C@@H](CCSC)C(=O)NCCCCC(NC(=O)[C@H](CCSC)NC(=O)[C@@H](CCCCN)NC(=O)[C@H](CCCCN)NC(=O)CN(CCCCN)C(=O)CN(Cc2ccc(OC)cc2)C(=O)CN(C(=O)CN(Cc2ccc3c(c2)OCO3)C(=O)CN[C@H](C)c2ccccc2)[C@H](C)c2ccccc2)C(N)=O)C(=O)CN(C(=O)CN(Cc2ccc3c(c2)OCO3)C(=O)CN[C@H](C)c2ccccc2)[C@H](C)c2ccccc2)cc1 (stereo partly drawn) | Active | Active | Active | 5 to 10 | 5 to 10
13 | inactive | COc1ccc(CN(CC(=O)N(CCCCN)CC(=O)N[C@@H](CCCCN)C(=O)N[C@@H](C)C(=O)N[C@@H](CCSC)C(=O)NCCCCC(NC(=O)[C@H](CCSC)NC(=O)[C@H](C)NC(=O)[C@H](CCCCN)NC(=O)CN(CCCCN)C(=O)CN(Cc2ccc(OC)cc2)C(=O)CN(C(=O)CN(Cc2ccc3c(c2)OCO3)C(=O)CN[C@H](C)c2ccccc2)[C@H](C)c2ccccc2)C(N)=O)C(=O)CN(C(=O)CN(Cc2ccc3c(c2)OCO3)C(=O)CN[C@H](C)c2ccccc2)[C@H](C)c2ccccc2)cc1 (stereo partly drawn) (I: H-[Nrpe][Gly(N-piperonyl)][Nrpe][N(4-MeOBn)Gly][Nlys]KAM[ξK]-NH2 / II: H-[Nrpe][Gly(N-piperonyl)][Nrpe][N(4-MeOBn)Gly][Nlys]KAM; amide I:9-II:C) | – | inactive | inactive | – | –
